Assay results pooled from the literature.
Compare with care: the assays were run in different laboratories.
EGFR L861Q: Epidermal growth factor receptor (EGFR, Homo sapiens, UniProt P00533, L861Q)
EGFR G719C: Epidermal growth factor receptor (EGFR, Homo sapiens, UniProt P00533, G719C)
EGFR G719S: Epidermal growth factor receptor (EGFR, Homo sapiens, UniProt P00533, G719S)
EGFR L858R: Epidermal growth factor receptor (EGFR, Homo sapiens, UniProt P00533, L858R)
EGFR del747-752/P753S: Epidermal growth factor receptor (EGFR, Homo sapiens, UniProt P00533, del747-752/P753S)
EGFR L858R/T790M: Epidermal growth factor receptor (EGFR, Homo sapiens, UniProt P00533, L858R/T790M)
EGFR del746-750: Epidermal growth factor receptor (EGFR, Homo sapiens, UniProt P00533, del746-750)
EGFR: Epidermal growth factor receptor (EGFR, Homo sapiens, UniProt P00533)

| SMILES | target | effect on | technique | concentration | remaining binding [%] |
| --- | --- | --- | --- | --- | --- |
| Nc1ncc2c(n1)-c1c([nH]c3ccc(C#CC4CC4)cc13)CCCC2 | EGFR L861Q | binding | competition with immobilised ligand | 1 µM | 92 |
| COc1cnc(Nc2cccc(S(N)(=O)=O)c2)nc1N1CCN(c2ccccc2)C(=O)C1 | EGFR G719C | binding | competition with immobilised ligand | 1 µM | 100 |
| O=C(NCC1CCOCC1)c1n[nH]cc1NC(=O)c1c(F)cccc1F | EGFR L861Q | binding | competition with immobilised ligand | 1 µM | 100 |
| CCN1CCN(Cc2ccc(C(=O)Nc3ccc(C)c(Oc4ccc5c(c4)CC(=O)N5)c3)cc2C(F)(F)F)CC1 | EGFR G719S | binding | competition with immobilised ligand | 1 µM | 80 |
| O=C(NCCCN1CCOCC1)c1ccc(Nc2ncc(Cl)c(-c3ccc(Cl)s3)n2)cc1 | EGFR L861Q | binding | competition with immobilised ligand | 1 µM | 100 |
| CS(=O)(=O)NCC[C@H](NC(=O)c1cncc2c1cnn2-c1ccc(F)cc1)c1ccnc(S(C)(=O)=O)c1 | EGFR G719S | cell-free assay | competition with immobilised ligand | 1 µM | 75 |
| COc1ncc2cc3ccccc3nc2c1C#N | EGFR G719C | cell-free assay | competition with immobilised ligand | 5 µM | 2.1 |
| CNC(=O)[C@@H]1CC[C@@H](n2c(-c3ccc4cnccc4c3)nc3ccc(C(=O)NCc4cccc(C(N)=O)c4)cc32)C1 | EGFR L858R | binding | competition with immobilised ligand | 1 µM | 100 |
| O=C(c1ccc(Nc2ncc(Cl)c(-c3ccc(Cl)s3)n2)cc1)N1CCC(N2CCCC2)CC1 | EGFR del747-752/P753S | binding | competition with immobilised ligand | 1 µM | 82 |
| Cc1cnn2ncc(-c3ccnc(N(C)C)n3)c2c1 | EGFR L858R/T790M | binding | – | 1 µM | 100 |
| O=C(NCCCN1CCOCC1)c1ccc(Nc2nccc(-c3cc4ccccc4s3)n2)cc1 | EGFR G719S | binding | competition with immobilised ligand | 1 µM | 100 |
| CN1CCN(c2ccc(Nc3nccc(-c4cccc([N+](=O)[O-])c4)n3)cc2C(F)(F)F)CC1 | EGFR del746-750 | binding | – | 10 µM | 34 |
| O=C(c1ccc(Nc2ncc(Cl)c(-c3cc4ccccc4s3)n2)cc1)N1CCC(N2CCCC2)CC1 | Epidermal growth factor receptor (EGFR, Homo sapiens, UniProt P00533, del747-750/T751S) | binding | competition with immobilised ligand | 1 µM | 89 |
| C[C@H]1CCN(c2nccc(-c3cnn4ncccc34)n2)C1 | EGFR | binding | – | 1 µM | 100 |
| COc1cnc(Nc2cccc(S(N)(=O)=O)c2)nc1N1CCN(c2ccccc2)CC1 | EGFR del747-752/P753S | binding | competition with immobilised ligand | 1 µM | 85 |
| CNC(=O)Nc1ccc2c(c1)CC[C@@]21OC(=O)N(CC(=O)N(Cc2ccc(F)cc2)[C@@H](C)C(F)(F)F)C1=O | EGFR del747-752/P753S | cell-free assay | competition with immobilised ligand | 1 µM | 64 |
| CC1CCCN1c1nccc(-c2cnn3ncccc23)n1 (centres unmarked) | Epidermal growth factor receptor (EGFR, Homo sapiens, UniProt P00533, del752-759) | binding | – | 1 µM | 100 |
| CC(C)(O)c1cncc(-c2nc3ccc(F)cc3n2C2CC2)c1 | EGFR L861Q | cell-free assay | competition with immobilised ligand | 1 µM | 100 |

| SMILES | target | effect on | technique | concentration | remaining binding [%] |
| --- | --- | --- | --- | --- | --- |
| CN1CCN(c2ccc(Nc3nccc(-c4ccccc4)n3)cc2C(F)(F)F)CC1 | EGFR L861Q | binding | – | 10 µM | 94 |
| Cc1cnc(Nc2ccc(C(=O)N3CCC(N4CCCC4)CC3)cc2)nc1-c1cc2ccccc2s1 | EGFR G719C | binding | competition with immobilised ligand | 1 µM | 92 |
| C[C@H](c1cccc(C#N)c1)n1cc(Cl)cc(C(N)=O)c1=N | EGFR L858R | cell-free assay | competition with immobilised ligand | 1 µM | 86 |
| CN(C)c1ncc(F)c(-c2cnn3ncccc23)n1 | EGFR G719S | binding | – | 1 µM | 100 |
| CN(C)c1ncnc(-c2ccc3nc(Nc4cc(CN5CCN(C(=O)CC(F)(F)F)CC5)ccn4)[nH]c3c2)c1Cl | EGFR L858R/T790M | cell-free assay | competition with immobilised ligand | 1 µM | 82 |
| Cc1c(-c2ccccc2)oc2c(C(=O)OCCN3CCCCC3)cccc2c1=O | EGFR | cell-free assay | competition with immobilised ligand | 0.1 µM | 100 |
| c1cncc(-c2cccc(Nc3nccc(NC4CCCCC4)n3)c2)c1 | EGFR L858R | binding | competition with immobilised ligand | 10 µM | 58 |
| CN(CCCC(F)(F)F)c1nccc(-c2cnn3ncccc23)n1 | EGFR del746-750 | binding | – | 1 µM | 80 |
| Cc1ccc(NC(=O)c2ccc(CN3CCN(C)CC3)cc2)cc1Nc1nccc(-c2cccnc2)n1 | EGFR | cell-free assay | competition with immobilised ligand | 10 µM | 71 |
| Cc1noc([C@H]2C[C@@H](c3ccc(C(F)(F)F)cc3)CN(C(=O)N3CCS(=O)(=O)C3)C2)n1 | EGFR L858R/T790M | cell-free assay | competition with immobilised ligand | 1 µM | 96 |
| O=C(c1ccc(Nc2nccc(-c3cc4ccccc4s3)n2)cc1)N1CCC(N2CCCC2)CC1 | EGFR del746-750 | binding | competition with immobilised ligand | 1 µM | 100 |
| CN(C)c1nccc(-c2cnc3ncccn23)n1 | EGFR | binding | – | 1 µM | 63 |
| O=C(Nc1c[nH]nc1C(=O)NC1CCNCC1)c1cc(F)cc(F)c1 | EGFR | binding | competition with immobilised ligand | 1 µM | 96 |
| O=C(Nc1ccc(Oc2ccc(F)cc2)cc1)N1CCc2ncccc2[C@H]1c1ccc(F)cc1 | Epidermal growth factor receptor (EGFR, Homo sapiens, UniProt P00533, T790M) | cell-free assay | competition with immobilised ligand | 1 µM | 87 |
| N#Cc1ccccc1CSc1nnc2c(n1)[nH]c1ccccc12 | EGFR | binding | competition with immobilised ligand | 10 µM | 100 |
| N[C@H]1CCN(c2nccc(-c3cnn4ncccc34)n2)C1 | EGFR del746-750 | binding | – | 1 µM | 98 |
| C[C@@H]1CN(c2cc(-c3n[nH]c4ccc(OC5(C)CC5)cc34)ncn2)C[C@H](C)O1 | EGFR L858R | cell-free assay | competition with immobilised ligand | 0.1 µM | 82 |
